Source: article PMC5615838 (Toxicology Reports, 2016)

Legend:
[1] = toxicokinetics in 90-day toxicity study; format: in vivo, rat; conditions: rat, plasma, po; for AUC(0-t): AUC0-24h
How it was run: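 In the 90-day dietary study (10, 30, 100 mg/kg bw/day), plasma taken at 6 time points over 24 h on Day 7, Week 6 and Week 13, assayed by validated LC-MS/MS. […] Accumulation ratio = AUC0-24h at Week 6 or 13 / Day 7.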

[2] = definitive developmental toxicity study; format: in vivo, rat
[3] = female, Sprague-Dawley, 30 mg/kg, Week 6, 30 mg/kg bw, F
[4] = female, Sprague-Dawley, 100 mg/kg, Week 6, 100 mg/kg bw, F
[5] = male, Sprague-Dawley [Crl:CD(SD)], 10 mg/kg, Day 7, 10 mg/kg bw, M
[6] = male, Sprague-Dawley [Crl:CD(SD)], 10 mg/kg, Week 13, 10 mg/kg bw, M
[7] = male, Sprague-Dawley [Crl:CD(SD)], 30 mg/kg, Day 7, 30 mg/kg bw, M
[8] = male, Sprague-Dawley [Crl:CD(SD)], 30 mg/kg, Week 13, 30 mg/kg bw, M
[9] = male, Sprague-Dawley [Crl:CD(SD)], 100 mg/kg, Day 7, 100 mg/kg bw, M
[10] = male, Sprague-Dawley [Crl:CD(SD)], 100 mg/kg, Week 13, 100 mg/kg bw, M
[11] = male, Sprague-Dawley, 10 mg/kg, Week 6, 10 mg/kg bw, M
[12] = male, Sprague-Dawley, 30 mg/kg, Week 6, 30 mg/kg bw, M
[13] = male, Sprague-Dawley, 100 mg/kg, Week 6, 100 mg/kg bw, M

Question: For `Cc1noc(C)c1Cn1cc(N2C(=O)CN(Cc3cccc(O)c3)C2=O)cn1` [S6821, 3-(1-((3,5-dimethylisoxazol-4-yl)methyl)-1H-pyrazol-4-yl)-1-(3-hydroxybenzyl)imidazolidine-2,4-dione], which Cmax ([1]; female, Sprague-Dawley, 10 mg/kg, Week 6, 10 mg/kg bw, F) is on record?
Answer: 6.34 ng/mL

Question: And the AUC(0-t) [1, 3]?
Answer: 331 ng·h/mL

Question: What about the Cmax [1, 3] of the same compound?
Answer: 17.5 ng/mL

Question: What about the AUC(0-t) [1, 4] of the same compound?
Answer: 1300 ng·h/mL

Question: What about the Cmax [1, 4] of the same compound?
Answer: 95.6 ng/mL

Question: What about the AUC(0-t) [1, 5] of the same compound?
Answer: 118 ng·h/mL

Question: And the AUC(0-t) [1, 6]?
Answer: 123 ng·h/mL

Question: And the Cmax [1, 5]?
Answer: 6.05 ng/mL

Question: And the Cmax [1, 6]?
Answer: 5.99 ng/mL

Question: And the AUC(0-t) [1, 7]?
Answer: 295 ng·h/mL

Question: What about the AUC(0-t) [1, 8] of the same compound?
Answer: 305 ng·h/mL

Question: What about the Cmax [1, 7] of the same compound?
Answer: 16.7 ng/mL

Question: And the Cmax [1, 8]?
Answer: 18.3 ng/mL

Question: And the AUC(0-t) [1, 9]?
Answer: 844 ng·h/mL

Question: And the AUC(0-t) [1, 10]?
Answer: 925 ng·h/mL

Question: And the Cmax [1, 9]?
Answer: 41.4 ng/mL

Question: And the Cmax [1, 10]?
Answer: 54.7 ng/mL

Question: What about the AUC(0-t) [1, 11] of the same compound?
Answer: 126 ng·h/mL

Question: What about the Cmax [1, 11] of the same compound?
Answer: 10.7 ng/mL

Question: What about the AUC(0-t) [1, 12] of the same compound?
Answer: 293 ng·h/mL

Question: What about the Cmax [1, 12] of the same compound?
Answer: 24.6 ng/mL

Question: What about the AUC(0-t) [1, 13] of the same compound?
Answer: 758 ng·h/mL

Question: And the Cmax [1, 13]?
Answer: 43.7 ng/mL

Question: And the “Malformations, fetuses (litters)” value ([2]; 125 mg/kg bw/day, of 347(25) evaluated)?
Answer: 3(2)

Question: And the “Malformations, fetuses (litters)” value ([2]; 500 mg/kg bw/day, of 364(25) evaluated)?
Answer: 2(2)

Question: What about the “Malformations, fetuses (litters)” value ([2]; 1000 mg/kg bw/day, of 327(22) evaluated) of the same compound?
Answer: 4(3)

Question: What about the “Corpora Lutea” value ([2]; Mean, 125 mg/kg bw/day) of the same compound?
Answer: 15.4

Question: What about the “Dead Fetuses” value ([2]; Mean, 125 mg/kg bw/day) of the same compound?
Answer: 0.0

Question: And the “Fetal Wt.” value ([2]; Mean, 125 mg/kg bw/day)?
Answer: 5.7 g

Question: And the “Fetuses, Sex F” value ([2]; Mean, 125 mg/kg bw/day)?
Answer: 6.8

Question: What about the “Fetuses, Sex M” value ([2]; Mean, 125 mg/kg bw/day) of the same compound?
Answer: 7.1

Question: And the “Implant. Sites” value ([2]; Mean, 125 mg/kg bw/day)?
Answer: 14.6

Question: And the “Post- Implant. Loss” value ([2]; Mean, 125 mg/kg bw/day)?
Answer: 0.7

Question: What about the “Pre- Implant. Loss” value ([2]; Mean, 125 mg/kg bw/day) of the same compound?
Answer: 0.8

Question: What about the “Resorptions Early” value ([2]; Mean, 125 mg/kg bw/day) of the same compound?
Answer: 0.7

Question: And the “Resorptions Late” value ([2]; Mean, 125 mg/kg bw/day)?
Answer: 0.0

Question: What about the “Corpora Lutea” value ([2]; Mean, 500 mg/kg bw/day) of the same compound?
Answer: 16.6

Question: What about the “Dead Fetuses” value ([2]; Mean, 500 mg/kg bw/day) of the same compound?
Answer: 0.0

Question: And the “Fetal Wt.” value ([2]; Mean, 500 mg/kg bw/day)?
Answer: 5.6 g

Question: And the “Fetuses, Sex F” value ([2]; Mean, 500 mg/kg bw/day)?
Answer: 7.4

Question: And the “Fetuses, Sex M” value ([2]; Mean, 500 mg/kg bw/day)?
Answer: 7.2

Question: What about the “Implant. Sites” value ([2]; Mean, 500 mg/kg bw/day) of the same compound?
Answer: 15.4

Question: And the “Post- Implant. Loss” value ([2]; Mean, 500 mg/kg bw/day)?
Answer: 0.8

Question: And the “Pre- Implant. Loss” value ([2]; Mean, 500 mg/kg bw/day)?
Answer: 1.2

Question: What about the “Resorptions Early” value ([2]; Mean, 500 mg/kg bw/day) of the same compound?
Answer: 0.8

Question: What about the “Resorptions Late” value ([2]; Mean, 500 mg/kg bw/day) of the same compound?
Answer: 0.0

Question: And the “Corpora Lutea” value ([2]; Mean, 1000 mg/kg bw/day)?
Answer: 16.9

Question: What about the “Dead Fetuses” value ([2]; Mean, 1000 mg/kg bw/day) of the same compound?
Answer: 0.0

Question: And the “Fetal Wt.” value ([2]; Mean, 1000 mg/kg bw/day)?
Answer: 5.6 g

Question: What about the “Fetuses, Sex F” value ([2]; Mean, 1000 mg/kg bw/day) of the same compound?
Answer: 7.4

Question: And the “Fetuses, Sex M” value ([2]; Mean, 1000 mg/kg bw/day)?
Answer: 7.5

Question: What about the “Implant. Sites” value ([2]; Mean, 1000 mg/kg bw/day) of the same compound?
Answer: 15.8

Question: And the “Post- Implant. Loss” value ([2]; Mean, 1000 mg/kg bw/day)?
Answer: 0.9

Question: What about the “Pre- Implant. Loss” value ([2]; Mean, 1000 mg/kg bw/day) of the same compound?
Answer: 1.1

Question: And the “Resorptions Early” value ([2]; Mean, 1000 mg/kg bw/day)?
Answer: 0.9

Question: And the “Resorptions Late” value ([2]; Mean, 1000 mg/kg bw/day)?
Answer: 0.0

Question: What about the “Dead Fetuses” value ([2]; Total, 125 mg/kg bw/day) of the same compound?
Answer: 0

Question: What about the “Fetuses, Sex F” value ([2]; Total, 125 mg/kg bw/day) of the same compound?
Answer: 170

Question: What about the “Fetuses, Sex M” value ([2]; Total, 125 mg/kg bw/day) of the same compound?
Answer: 177

Question: And the “Implant. Sites” value ([2]; Total, 125 mg/kg bw/day)?
Answer: 364

Question: And the “Post- Implant. Loss” value ([2]; Total, 125 mg/kg bw/day)?
Answer: 17

Question: What about the “Pre- Implant. Loss” value ([2]; Total, 125 mg/kg bw/day) of the same compound?
Answer: 20

Question: And the “Resorptions Early” value ([2]; Total, 125 mg/kg bw/day)?
Answer: 17

Question: What about the “Resorptions Late” value ([2]; Total, 125 mg/kg bw/day) of the same compound?
Answer: 0

Question: And the “Corpora Lutea” value ([2]; Total, 500 mg/kg bw/day)?
Answer: 415

Question: And the “Dead Fetuses” value ([2]; Total, 500 mg/kg bw/day)?
Answer: 0

Question: What about the “Fetuses, Sex F” value ([2]; Total, 500 mg/kg bw/day) of the same compound?
Answer: 185

Question: And the “Fetuses, Sex M” value ([2]; Total, 500 mg/kg bw/day)?
Answer: 179

Question: And the “Implant. Sites” value ([2]; Total, 500 mg/kg bw/day)?
Answer: 384

Question: What about the “Post- Implant. Loss” value ([2]; Total, 500 mg/kg bw/day) of the same compound?
Answer: 20

Question: And the “Pre- Implant. Loss” value ([2]; Total, 500 mg/kg bw/day)?
Answer: 31

Question: And the “Resorptions Early” value ([2]; Total, 500 mg/kg bw/day)?
Answer: 19

Question: And the “Resorptions Late” value ([2]; Total, 500 mg/kg bw/day)?
Answer: 1

Question: And the “Corpora Lutea” value ([2]; Total, 1000 mg/kg bw/day)?
Answer: 372

Question: What about the “Dead Fetuses” value ([2]; Total, 1000 mg/kg bw/day) of the same compound?
Answer: 0

Question: And the “Fetuses, Sex F” value ([2]; Total, 1000 mg/kg bw/day)?
Answer: 162

Question: And the “Fetuses, Sex M” value ([2]; Total, 1000 mg/kg bw/day)?
Answer: 165

Question: What about the “Implant. Sites” value ([2]; Total, 1000 mg/kg bw/day) of the same compound?
Answer: 347

Question: And the “Post- Implant. Loss” value ([2]; Total, 1000 mg/kg bw/day)?
Answer: 20

Question: And the “Pre- Implant. Loss” value ([2]; Total, 1000 mg/kg bw/day)?
Answer: 25

Question: What about the “Resorptions Early” value ([2]; Total, 1000 mg/kg bw/day) of the same compound?
Answer: 20

Question: What about the “Resorptions Late” value ([2]; Total, 1000 mg/kg bw/day) of the same compound?
Answer: 0

Question: And the “NOAEL for both maternal toxicity and embryo/fetal development” value ([2]; oral gavage, gestation days 6-20)?
Answer: NOAEL for both maternal toxicity and embryo/fetal development = 1000 mg/kg bw/day
